Only some compounds are listed: those with a hit (about 4.8% of all), similar ones and a draw of the others.
PAFAH1B3 inh: PAFAH1B3 (human) inhibition | recombinant PAFAH1B3, FP-rhodamine probe, fluorescence polarization | inhibition, % at 3.39 µM | AID 492972 | hit rate 0.28% among 340,000 | Q15102;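 active = inhibition above the screen-wide average of all tested compounds plus 3 SD, cut at about 25% in these data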
Target sequence (Q15102 whole entry, looked up): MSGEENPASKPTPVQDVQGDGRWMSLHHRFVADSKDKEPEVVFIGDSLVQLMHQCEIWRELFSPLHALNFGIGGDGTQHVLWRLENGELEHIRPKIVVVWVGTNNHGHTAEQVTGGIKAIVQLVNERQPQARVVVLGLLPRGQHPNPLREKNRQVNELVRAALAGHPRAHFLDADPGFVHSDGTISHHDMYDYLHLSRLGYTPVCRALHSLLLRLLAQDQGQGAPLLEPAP
PAFAH1B2 inh: PAFAH1B2 (human) inhibition. P68402. recombinant PAFAH1B2, FP-rhodamine activity probe, fluorescence polarization. inhibition, % at 3.39 µM. hit rate 1.2% among 340,000. AID 492953;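 active = inhibition above the mean of all tested compounds plus 3 SD, cut at about 24% in these data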
Target sequence (P68402 whole entry, looked up): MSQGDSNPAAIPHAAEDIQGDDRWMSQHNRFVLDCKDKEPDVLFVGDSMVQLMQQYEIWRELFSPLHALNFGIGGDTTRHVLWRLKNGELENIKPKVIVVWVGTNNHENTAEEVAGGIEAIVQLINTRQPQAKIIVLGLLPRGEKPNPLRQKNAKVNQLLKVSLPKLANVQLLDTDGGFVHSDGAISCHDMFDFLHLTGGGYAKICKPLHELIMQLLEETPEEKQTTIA
PAFAH2 inh: PAFAH2 (human) inhibition. Q99487. recombinant PAFAH2, FP-rhodamine activity probe, fluorescence polarization. inhibition, % at 3.39 µM. hit rate 0.99% among 340,000;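 active = inhibition above the mean over all tested compounds plus 3 SD, cut at about 30% in these data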;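 note: inhibitors block probe labeling of enzyme so polarization drops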
pPAFAH inh: inhibitors of human plasma PAF acetylhydrolase (pPAFAH) | Q13093 | recombinant pPAFAH, FP-rhodamine probe fluorescence polarization | hit rate 1.5% among 330,000 | inhibition, % at 3.39 µM;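 active = inhibition above the mean inhibition across the screen plus 3 SD, cut at about 25% in these data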;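 note: inhibitors block binding of the rhodamine activity-based probe so polarization drops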
GRIN3A LBD mod: modulators (binders) of human NR3A ligand-binding domain; NR3A LBD differential scanning fluorimetry, Tm shift; 0% = protein alone, 100% = glycine-bound protein; Tm shift relative to glycine control, % at 25 µM; hit rate 2.5% among 340,000;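 active = melting temperature shift of at least 10% of the positive control shift, at one fixed dose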
UCH37 DUB inh: human UCH37 deubiquitinating enzyme inhibition. Q9Y5K5. purified proteasome/UCH37, Ub-AMC cleavage fluorescence. inhibition, % (test concentration not listed). hit rate 0.33% among 330,000. AID 588478;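 active = mean inhibition over replicate wells above about 20%, limit read from the data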
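Signal – fluorescence, ex 355 nm, em 460 nm · System – Proteasome-bound UCH37 · Input – 0.15 nM proteasome as dispensed · Timing – 30 min preincubation with enzyme, 25 min cleavage at room temperature · Read-out basis – percent inhibition of cleavage signal versus uninhibited and no-proteasome wells · Medium – Tris-HCl pH 7.4 with ATP-MgCl2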
PAFAH2 confirm: PAFAH2 (human) inhibition, confirmed | shares compounds with PAFAH2 inh | recombinant PAFAH2, FP-rhodamine activity probe, fluorescence polarization | inhibition, % at 3.39 µM | hit rate 65% among 2,300 | AID 493030;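 active = mean inhibition over three repeats above a set limit taken from the earlier primary screen, cut at about 30% in these data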;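 note: inhibitor blocks binding of rhodamine activity probe so polarization falls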
Hits are given with their value; - = inactive; . = no result given.

SMILES | PAFAH1B3 inh | PAFAH1B2 inh | PAFAH2 inh | pPAFAH inh | GRIN3A LBD mod | UCH37 DUB inh | PAFAH2 confirm
CCOc1ccc(C(=O)OCC(=O)NC2CCCCCCC2)cc1 | - | - | 93.0 | - | - | - | 85.7
CCN1/C(=C/C=C/C=C/c2sc3ccccc3[n+]2CC)Sc2ccccc21 | . | . | . | - | . | . | .
Cc1sc2ncnc(SCC(=O)N3CCCC3=O)c2c1C | - | - | 81.0 | - | - | - | 82.5
Cc1ccsc1C=NN1CCOCC1 | . | . | . | . | . | - | .
Cc1ccc(/C=C/C(=O)OCC(=O)NC(C)C)o1 | - | - | 35 | - | - | - | -
O=C(Nc1ccc(S(=O)(=O)Nc2ncccn2)cc1)c1ccccc1NS(=O)(=O)c1ccc(Cl)cc1 | - | - | 50.2 | - | - | - | 49.9
CC(C)NC(=O)COC(=O)/C=C/c1ccco1 | - | - | - | - | - | - | .
CCN(CC)c1ccc(C=Nn2c(-c3ccccc3Br)n[nH]c2=S)cc1 | . | . | . | . | . | - | .
CC(=O)Oc1cccc(-c2nc3ccccc3c(=O)o2)c1 | - | - | 40 | - | - | - | -
Cc1ccnc(NC(=O)/C=C/c2ccccc2[N+](=O)[O-])c1 | . | . | . | - | . | - | .
O=C(COC(=O)/C=C/c1cccs1)Nc1cccc(S(=O)(=O)N2CCOCC2)c1 | - | - | 68 | - | - | - | 56
O=[N+]([O-])c1cccc(N=Nc2ccc(O)cc2O)c1 | - | - | - | . | - | - | .
O=C(CC=NOCc1ccc([N+](=O)[O-])cc1)Nc1ccccc1 | . | . | . | . | . | - | .
O=C(CCS(=O)(=O)Cc1ccccc1)NCCc1ccccc1 | - | - | - | - | - | - | .
C#CCOc1c(Br)cc(C=NO)cc1OCC | . | . | . | . | . | - | .
C=CCNC(=S)NN=Cc1ccc(C(C)(C)C)cc1 | . | . | . | . | . | - | .
O=C(OCc1nnc(-c2ccccc2)o1)c1ccc2c(c1)OCO2 | - | - | 57.9 | - | - | - | 60.3
Cc1ccc(S(=O)(=O)ON2C(=O)c3cccc4cccc(c34)C2=O)cc1 | - | - | 30.2 | - | - | - | -
COc1ccc(N(CC(=O)Nc2ccc(OC)c(Cl)c2)S(=O)(=O)c2c(C)noc2C)cc1 | - | - | - | - | - | - | .
O=C(COC(=O)c1cccs1)Nc1cccc(S(=O)(=O)N2CCOCC2)c1 | - | - | 63.9 | - | - | - | 63.2
O=C(COC(=O)/C=C/c1ccc(OC(F)F)cc1)Nc1cccc(S(=O)(=O)N2CCCC2)c1 | - | - | 34.3 | - | - | - | 36.9
Cc1ccc(NC(=O)COC(=O)C2CC2)cc1Cl | - | - | 78.6 | - | - | - | 69.2
COc1cc(/C=C/C(=O)OCC(=O)N2CCc3ccccc3C2)ccc1O | - | - | 35 | - | - | - | 36
COc1ccc(C=Nn2c(N)nc3ccccc32)cc1OC | . | . | . | . | . | - | .
CCCC(=NNC(=O)C1CC1)c1ccccc1 | . | . | . | . | . | - | .
SMILES | PAFAH1B3 inh | PAFAH1B2 inh | PAFAH2 inh | pPAFAH inh | GRIN3A LBD mod | UCH37 DUB inh | PAFAH2 confirm
CC(=NNc1cccc2cccnc12)c1ccc(C)cc1 | . | . | . | . | . | - | .
Nc1nnn(CC(=O)NN=Cc2ccc(Cl)cc2Cl)n1 | . | . | . | . | . | - | .
Cc1ccccc1NC(=O)C1Cc2ccccc2C(=O)O1 (centres undefined) | - | - | 36.0 | - | - | - | 30.3
CC(NC(=O)COC(=O)c1ccco1)c1ccccc1 (centres undefined) | - | - | 32 | - | - | - | -
Cc1cccc(C=Nn2c(-c3ccccc3)n[nH]c2=S)c1O | . | . | . | . | . | - | .
CC(NC(=O)COC(=O)c1cccs1)c1ccccc1 (centres undefined) | - | - | 59.7 | - | - | - | 47.2
N#CC(=NNc1ccc(Cl)c(Cl)c1)C(=O)C1CC1 | . | . | . | . | . | - | .
O=C(COC(=O)C12CC3CC(CC(O)(C3)C1)C2)Nc1ccc(Cl)c(S(=O)(=O)N2CCOCC2)c1 | - | - | 48 | - | - | - | -
O=C(OCc1nnc(-c2ccc(Cl)cc2)o1)c1ccc(O)cc1 | - | - | 74.5 | - | - | - | 68.1
COc1ccc(C=NNC2=NCCCCC2)cc1 | . | . | . | . | . | - | .
Brc1ccc(-c2cn3nc4c(nc3n2)CCCC4)cc1 | - | - | - | - | - | - | .
Cc1nc2ccccc2c(=O)n1N=Cc1cn(-c2ccccc2)nc1-c1cccs1 | . | . | . | . | . | - | .
CC(NC(=O)COC(=O)COc1ccc(Cl)cc1)c1ccccc1 (centres undefined) | - | - | - | - | - | - | .
COc1ccc2oc(C(=O)OCC(=O)NC(C)(C#N)C3CC3)c(C)c2c1 (centres undefined) | - | - | 47 | - | - | - | 41
Cc1ccc(CNC(=O)COC(=O)CN2C(=O)C3CC=CCC3C2=O)cc1 (centres undefined) | - | - | 37.0 | - | - | - | -
Cc1nn(Cc2ccccc2)c(Cl)c1C(=O)OCc1nnc(-c2ccccc2)o1 | - | - | 31.6 | - | - | - | -
C=CCNC(=O)/C(C#N)=C/c1cc(Br)ccc1OC | - | - | 33 | - | - | - | -
O=C1C2C3C=CC(C3)C2C(=O)N1N=Cc1cn(Cc2ccc(F)cc2)c2ccccc12 (centres undefined) | . | . | . | . | . | - | .
COc1ccc(N2CC(C(=O)NN=Cc3c[nH]c4ccccc34)CC2=O)cc1 (centres undefined) | . | . | . | . | . | - | .
Cc1occc1C(=O)NN=CC1=C(N2CCOCC2)/C(=C\c2ccc(Cl)cc2)CC1 | . | . | . | . | . | - | .
N#CC1(NC(=O)COC(=O)c2ccccc2SCC(=O)N2CCCC2)CCCCC1 | - | - | 80.6 | - | 12.6 | - | 80.4
N#CC(=NNc1cccc(C(F)(F)F)c1)C(=O)c1csc(-c2cccnc2)n1 | . | . | . | . | . | - | .
CCC(CC)C(=O)OCC(=O)Nc1cccc([N+](=O)[O-])c1 | - | - | 36.1 | - | - | - | -
CC(=NNC(=O)C1CCCCC1)c1ccc([N+](=O)[O-])cc1 | . | . | . | . | . | - | .
CC(CC(=O)Nc1ccc([N+](=O)[O-])cc1)=NNC(=O)c1ccccc1O | . | . | . | . | . | - | .
CC(=O)c1c(C)[nH]c(C(=O)OCC(=O)Nc2cccc(S(=O)(=O)N3CCCC3)c2)c1C | - | - | 37 | - | - | - | -
CCN(C(=S)NC(=O)C1CC1)c1ccccc1 | - | - | - | - | - | - | .
O=C(COc1ccccc1)NCC(=O)NN=Cc1ccc(Br)cc1 | . | . | . | . | . | - | .
COc1ccc(C(=O)/C=C/c2ccccc2)c(OC)c1 | - | - | - | - | - | - | .
